Test results as given in publication PMC5835416 (Biochimica et biophysica acta, 2018).
Like-named read-outs stand apart in the source and are kept apart here.

Tests used:
tear lipocalin [1] = molecular target: T1, tear lipocalin (Homo sapiens, UniProt P31025); format: binding
Method in brief: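 Incubated 25°C 30 min or 34°C 16 h, then centrifuged ~196,000 × g, 1 h, same temperature. Bound (supernatant) and precipitated ligand quantified by absorbance via extinction coefficients. Lysozyme 10 μM as negative control. Triplicate means fitted to hyperbola and Hill equation.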

tear lipocalin [2] = molecular target: T1, tear lipocalin; experiment: Fluorescence binding assay with NBD-labeled lipids; details: 1 μM tear lipocalin; for fluorescence in the presence of tear lipocalin compared to the unbound label: 1 μM ligand; for Kd: apparent, pH 7.3
Method in brief: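 After equilibration, fluorescence spectra recorded at 20°C, λex 420 nm. Relative intensity at 523 nm used to compute bound label. Triplicate runs, means taken. B/P versus unbound lipid fitted by nonlinear regression to a rectangular hyperbola or Hill equation, giving apparent Kd and n.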

[3] = Centrifugal precipitation of lipid in buffer without protein; format: physicochemical; details: 10 mM Na-phosphate pH 7.3; ~196,000 × g
tear lipocalin [4] = molecular target: T1, tear lipocalin; experiment: Linear spectral summation; format: binding; details: apparent, tear lipocalin 10 μM, pH 7.3
Method in brief: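 Each spectrum fitted as linear sum of bound reference (2 μM ligand + 10 μM protein), unbound reference (2 μM ligand in buffer) and baseline, yielding bound and free ligand. Triplicate means fitted to hyperbola or Hill equation.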

tear lipocalin [5] = molecular target: T1, tear lipocalin; experiment: DAUDA displacement fluorescence assay; format: binding; details: end of titration
[6] = apparent, Hill equation fit, 10 μM (C6) or 20 μM (C12) tear lipocalin, 10 mM sodium phosphate pH 7.3
[7] = apparent, hyperbola fit, 10 μM (C6) or 20 μM (C12) tear lipocalin, 10 mM sodium phosphate pH 7.3

T1 sequence (P31025 19-176): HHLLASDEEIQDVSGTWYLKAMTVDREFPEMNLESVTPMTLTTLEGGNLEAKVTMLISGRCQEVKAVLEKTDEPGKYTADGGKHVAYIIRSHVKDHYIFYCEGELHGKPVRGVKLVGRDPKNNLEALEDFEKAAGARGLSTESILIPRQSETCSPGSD

Kd (tear lipocalin [1]; [6])	Kd (tear lipocalin [1]; [7])	apparent dissociation constant (Kd) (tear lipocalin [1]; fit not named)	fluorescence in the presence of tear lipocalin compared to the unbound label (tear lipocalin [2])	Kd (tear lipocalin [2]; Hill equation fit)	Kd (tear lipocalin [2]; hyperbola fit)	precipitation in buffer [3]	Kd (tear lipocalin [4]; Hill equation fit)	Kd (tear lipocalin [4]; hyperbola fit)	Kd (tear lipocalin [1]; read-out: apparent dissociation constant (Kd), fit not named)	residual DAUDA fluorescence compared with stearic acid (tear lipocalin [5])	Compound
0.29 µM	0.32 µM	sub-micromolar	enhanced fluorescence	0.08 µM	0.08 µM	complete precipitation	0.07 µM	0.06 µM			CCCCCCCCCCCCC/C=C/[C@@H](O)[C@H](CO)NC(=O)CCCCCNc1ccc([N+](=O)[O-])c2nonc12 [C6-NBD ceramide, N-[6-[(7-nitro-2-1,3-benzoxadiazol-4-yl)amino]hexanoyl]-D-erythro-sphingosine]
1.06 µM	1.23 µM		enhanced fluorescence	0.1 µM	0.13 µM	complete precipitation			1.2 µM		CCCCCCCCCCCCC/C=C/[C@@H](O)[C@H](CO)NC(=O)CCCCCCCCCCCNc1ccc([N+](=O)[O-])c2nonc12 [C12-NBD ceramide, N-[12-[(7-nitro-2-1,3-benzoxadiazol-4-yl)amino]dodecanoyl]-D-erythro-sphingosine]
										twice as great	CCCCCCCCCCCCC/C=C/[C@@H](O)[C@H](CO)NC(=O)CCCCCCCCCCCCCCCCC [C18-ceramide, ceramide-N-(octadecanoyl) sphing-4-enine, also known as N-stearoyl-D-erythro-sphingosine]
